The M2OR odorant receptor database

How the values were obtained:
Conditions in all cases: stereoisomer not certain
[1] = system: OR9G9
Method in brief: (§1)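 Each receptor–molecule pair is labelled responsive or non-responsive (inactive) according to whether the original authors judged the measured signal statistically different from baseline. The data were taken from the main text and supplementary material of published papers and checked for typos and inconsistencies. Assay methods differed by source, with transient luciferase assays in mammalian cell lines being common.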

[2] = molecular target: OR8U9 (Homo sapiens) (UniProt P0C7N5)
Chain of OR8U9 (Homo sapiens) (P0C7N5 whole entry): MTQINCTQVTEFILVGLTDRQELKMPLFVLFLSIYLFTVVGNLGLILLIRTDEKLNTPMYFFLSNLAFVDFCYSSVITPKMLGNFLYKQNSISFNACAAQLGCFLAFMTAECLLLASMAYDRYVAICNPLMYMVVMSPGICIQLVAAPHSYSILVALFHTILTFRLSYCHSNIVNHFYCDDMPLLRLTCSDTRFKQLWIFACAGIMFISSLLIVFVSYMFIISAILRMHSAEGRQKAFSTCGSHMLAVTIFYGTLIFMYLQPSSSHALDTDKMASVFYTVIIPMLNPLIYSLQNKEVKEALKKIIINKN
Method in brief: as §1

[3] = molecular target: OR9A2 (Homo sapiens) (UniProt Q8NGT5)
Chain of OR9A2 (Homo sapiens) (Q8NGT5 whole entry): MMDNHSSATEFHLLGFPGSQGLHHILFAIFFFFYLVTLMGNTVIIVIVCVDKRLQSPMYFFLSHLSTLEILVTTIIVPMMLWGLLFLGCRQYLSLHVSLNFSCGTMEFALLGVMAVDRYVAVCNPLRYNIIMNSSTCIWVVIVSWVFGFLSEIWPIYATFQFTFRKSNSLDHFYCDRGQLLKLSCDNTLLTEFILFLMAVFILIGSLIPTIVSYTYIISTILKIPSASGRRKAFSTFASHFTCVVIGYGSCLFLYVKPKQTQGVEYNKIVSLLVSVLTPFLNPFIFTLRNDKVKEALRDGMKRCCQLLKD
Method in brief: as §1

[4] = molecular target: OR9A4 (Homo sapiens) (UniProt Q8NGU2)
Chain of OR9A4 (Homo sapiens) (Q8NGU2 whole entry): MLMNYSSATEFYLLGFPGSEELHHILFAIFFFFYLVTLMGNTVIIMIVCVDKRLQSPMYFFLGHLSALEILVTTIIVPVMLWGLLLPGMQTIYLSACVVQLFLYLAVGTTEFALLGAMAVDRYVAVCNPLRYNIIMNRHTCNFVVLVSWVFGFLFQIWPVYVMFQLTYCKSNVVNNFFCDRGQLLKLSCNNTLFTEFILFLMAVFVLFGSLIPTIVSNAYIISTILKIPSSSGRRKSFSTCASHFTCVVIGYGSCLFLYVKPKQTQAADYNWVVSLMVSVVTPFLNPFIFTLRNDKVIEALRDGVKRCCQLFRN
Method in brief: as §1

[5] = molecular target: OR9G1 (Homo sapiens) (UniProt Q8NH87)
Chain of OR9G1 (Homo sapiens) (Q8NH87 whole entry): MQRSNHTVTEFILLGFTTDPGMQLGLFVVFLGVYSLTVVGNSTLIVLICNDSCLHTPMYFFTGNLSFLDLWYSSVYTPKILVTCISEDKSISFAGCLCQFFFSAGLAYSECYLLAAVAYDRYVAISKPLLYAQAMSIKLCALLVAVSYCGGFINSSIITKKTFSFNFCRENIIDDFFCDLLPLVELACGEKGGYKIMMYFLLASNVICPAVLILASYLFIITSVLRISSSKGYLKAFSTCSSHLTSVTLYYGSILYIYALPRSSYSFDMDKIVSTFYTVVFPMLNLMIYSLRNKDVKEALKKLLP
Method in brief: as §1

[6] = molecular target: OR9G4 (Homo sapiens) (UniProt Q8NGQ1)
Chain of OR9G4 (Homo sapiens) (Q8NGQ1 whole entry): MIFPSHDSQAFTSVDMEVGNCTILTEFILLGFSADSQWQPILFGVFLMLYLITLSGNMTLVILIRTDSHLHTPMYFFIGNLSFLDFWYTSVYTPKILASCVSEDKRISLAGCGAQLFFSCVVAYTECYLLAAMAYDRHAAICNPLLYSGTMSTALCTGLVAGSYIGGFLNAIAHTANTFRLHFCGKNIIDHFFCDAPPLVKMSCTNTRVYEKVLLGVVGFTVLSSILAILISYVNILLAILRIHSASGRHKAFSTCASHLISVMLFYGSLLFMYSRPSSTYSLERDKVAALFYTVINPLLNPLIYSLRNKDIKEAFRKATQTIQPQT
Method in brief: as §1

[7] = molecular target: OR9G9 (Homo sapiens) (UniProt P0C7N8)
Chain of OR9G9 (Homo sapiens) (P0C7N8 whole entry): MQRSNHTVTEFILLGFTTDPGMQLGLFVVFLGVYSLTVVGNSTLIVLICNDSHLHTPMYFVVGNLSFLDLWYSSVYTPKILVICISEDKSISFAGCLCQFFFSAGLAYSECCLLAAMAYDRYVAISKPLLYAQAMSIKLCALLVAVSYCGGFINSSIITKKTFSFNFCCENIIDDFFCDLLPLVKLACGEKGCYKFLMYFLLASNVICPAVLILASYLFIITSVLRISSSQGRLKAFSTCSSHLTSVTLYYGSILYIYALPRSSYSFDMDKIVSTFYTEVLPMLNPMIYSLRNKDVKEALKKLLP
Method in brief: as §1

[8] = molecular target: OR9I1 (Homo sapiens) (UniProt Q8NGQ6)
Chain of OR9I1 (Homo sapiens) (Q8NGQ6 whole entry): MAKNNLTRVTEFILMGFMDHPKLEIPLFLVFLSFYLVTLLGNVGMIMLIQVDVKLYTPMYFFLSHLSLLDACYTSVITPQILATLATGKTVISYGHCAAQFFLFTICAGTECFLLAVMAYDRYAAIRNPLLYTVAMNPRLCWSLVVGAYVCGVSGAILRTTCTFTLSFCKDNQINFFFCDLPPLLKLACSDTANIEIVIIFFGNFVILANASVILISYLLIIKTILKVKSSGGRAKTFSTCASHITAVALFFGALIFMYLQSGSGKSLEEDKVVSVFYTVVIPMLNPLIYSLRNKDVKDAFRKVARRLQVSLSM
Method in brief: as §1

[9] = molecular target: OR9K2 (Homo sapiens) (UniProt Q8NGE7)
Chain of OR9K2 (Homo sapiens) (Q8NGE7 whole entry): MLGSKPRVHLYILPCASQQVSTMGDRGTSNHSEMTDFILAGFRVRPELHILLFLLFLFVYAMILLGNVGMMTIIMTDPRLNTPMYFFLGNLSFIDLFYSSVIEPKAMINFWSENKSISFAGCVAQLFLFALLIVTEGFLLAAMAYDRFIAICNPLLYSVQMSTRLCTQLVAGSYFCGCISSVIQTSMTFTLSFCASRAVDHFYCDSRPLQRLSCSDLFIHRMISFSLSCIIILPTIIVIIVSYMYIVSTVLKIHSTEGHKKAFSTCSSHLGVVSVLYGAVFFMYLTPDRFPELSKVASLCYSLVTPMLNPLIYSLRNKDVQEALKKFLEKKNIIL
Method in brief: as §1

[10] = molecular target: OR9Q1 (Homo sapiens) (UniProt Q8NGQ5)
Chain of OR9Q1 (Homo sapiens) (Q8NGQ5 whole entry): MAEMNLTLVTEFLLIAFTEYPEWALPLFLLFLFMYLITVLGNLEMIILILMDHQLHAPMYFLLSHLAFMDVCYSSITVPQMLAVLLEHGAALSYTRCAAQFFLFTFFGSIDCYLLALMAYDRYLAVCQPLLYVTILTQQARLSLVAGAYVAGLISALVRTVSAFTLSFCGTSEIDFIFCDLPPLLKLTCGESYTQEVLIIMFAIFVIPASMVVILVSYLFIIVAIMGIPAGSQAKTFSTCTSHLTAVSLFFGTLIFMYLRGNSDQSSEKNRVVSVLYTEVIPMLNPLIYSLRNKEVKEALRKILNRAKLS
Method in brief: as §1

[11] = molecular target: OR9Q2 (Homo sapiens) (UniProt Q8NGE9)
Chain of OR9Q2 (Homo sapiens) (Q8NGE9 whole entry): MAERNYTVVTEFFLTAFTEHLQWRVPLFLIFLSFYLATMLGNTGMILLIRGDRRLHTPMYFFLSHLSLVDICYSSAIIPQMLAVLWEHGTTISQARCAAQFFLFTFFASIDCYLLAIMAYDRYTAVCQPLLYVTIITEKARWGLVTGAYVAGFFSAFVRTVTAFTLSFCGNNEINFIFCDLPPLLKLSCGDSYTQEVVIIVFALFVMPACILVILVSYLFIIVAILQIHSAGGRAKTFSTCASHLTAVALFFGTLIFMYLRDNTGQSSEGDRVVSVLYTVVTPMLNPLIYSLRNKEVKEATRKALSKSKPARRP
Method in brief: as §1

[12] = molecular target: Olr226 (Rattus norvegicus) (UniProt P23270)
Chain of Olr226 (Rattus norvegicus) (P23270 whole entry): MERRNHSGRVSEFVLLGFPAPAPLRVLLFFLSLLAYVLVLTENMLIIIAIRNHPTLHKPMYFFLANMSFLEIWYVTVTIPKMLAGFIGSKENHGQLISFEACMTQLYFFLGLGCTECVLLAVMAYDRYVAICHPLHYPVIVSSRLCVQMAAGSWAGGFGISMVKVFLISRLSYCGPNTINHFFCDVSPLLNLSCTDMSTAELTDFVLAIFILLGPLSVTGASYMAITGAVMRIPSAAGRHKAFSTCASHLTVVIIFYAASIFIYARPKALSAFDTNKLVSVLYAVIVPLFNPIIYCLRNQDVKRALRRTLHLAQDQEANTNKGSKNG
Method in brief: as §1

[13] = system: OR8U9 T2A Q3H Q293R
Method in brief: as §1

[14] = system: OR8U9
Chain of OR8U9 (as listed by the source): as the sequence (P0C7N5 whole entry) above, with Q293R counted along it
Method in brief: as §1

[15] = system: OR9A2 C304Y
Chain of OR9A2 C304Y (as listed by the source, stated change not applied): as the sequence (Q8NGT5 whole entry) above, with C304Y counted along it
Method in brief: as §1

[16] = system: OR9G4 H6Y N206D V222A
Method in brief: as §1

[17] = system: OR9G4 N206D V222A
Method in brief: as §1

[18] = system: OR9K2 R207H
Chain of OR9K2 R207H (as listed by the source, stated change not applied): as the sequence (Q8NGE7 whole entry) above, with R207H counted along it
Method in brief: as §1

[19] = system: OR9Q1 A83T
Chain of OR9Q1 A83T (as listed by the source, stated change not applied): as the sequence (Q8NGQ5 whole entry) above, with A83T counted along it
Method in brief: as §1

[20] = system: OR9Q2 C179R
Chain of OR9Q2 C179R (as listed by the source, stated change not applied): as the sequence (Q8NGE9 whole entry) above, with C179R counted along it
Method in brief: as §1

Measured: odorant receptor agonist call

Chain of OR9G9 (as listed by the source): as the sequence (P0C7N8 whole entry) above, with C193G counted along it

O=CC=Cc1ccccc1
active: [1]

Cc1c([N+](=O)[O-])c(C)c([N+](=O)[O-])c(C(C)(C)C)c1[N+](=O)[O-]
inactive: [2] | [3] | [4] | [5] | [6] | [7] | [8] | [9] | [10] | [11]

CC(C=O)Cc1ccc2c(c1)OCO2 (stereo not given)
inactive: [12]

C=CCOC(=O)Cc1ccccc1
inactive: [2] | [13] | [14] | [3] | [15] | [4] | [5] | [6] | [16] | [17] | [1] | [8] | [9] | [18] | [10] | [19] | [11] | [20]
